Assay results published in ChEMBL document CHEMBL1135535, “Discovery and optimization of a series of carbazole ureas as NPY5 antagonists for the treatment of obesity” (J Med Chem, 2002).

How the values were obtained:
[1] = molecular target: T1, Neuropeptide Y receptor type 5 (Homo sapiens, UniProt Q15761); assay: Binding affinity to the human Neuropeptide Y receptor Y5 (NPY5)
T1 sequence (Q15761 whole entry): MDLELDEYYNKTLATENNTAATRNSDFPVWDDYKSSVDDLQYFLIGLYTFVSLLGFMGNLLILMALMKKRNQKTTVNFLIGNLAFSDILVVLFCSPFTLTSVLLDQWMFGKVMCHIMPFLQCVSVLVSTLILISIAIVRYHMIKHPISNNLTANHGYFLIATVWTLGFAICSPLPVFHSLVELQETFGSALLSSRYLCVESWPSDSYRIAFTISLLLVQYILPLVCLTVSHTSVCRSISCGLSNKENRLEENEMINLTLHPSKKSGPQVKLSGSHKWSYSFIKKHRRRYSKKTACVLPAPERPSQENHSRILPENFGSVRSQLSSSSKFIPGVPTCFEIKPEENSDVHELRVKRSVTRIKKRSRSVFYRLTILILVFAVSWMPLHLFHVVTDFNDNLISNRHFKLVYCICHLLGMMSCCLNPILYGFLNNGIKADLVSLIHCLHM
How it was run: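 Membranes from Hi5 insect cells infected 48 h with baculovirus carrying rat or human NPY-5 receptor, prepared by sonication in hypotonic Tris/EDTA/sucrose buffer and harvested on a 41% sucrose cushion. 0.01 µCi [125I]PYY incubated with membranes and compound in HEPES buffer (CaCl2, MgCl2, 0.5% BSA, pH 7.4) for 2 h at room temperature. Filtered onto PEI-treated GF/C plates, then scintillation counted.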

Salmonella typhimurium [2] = assay: Ames activity in TA 98+S9, expressed as maximum fold increase in mutation frequency; NI means no increase; assay type: functional, organism-based; conditions: Salmonella enterica subsp. enterica serovar Typhimurium
How it was run: (§1)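 Salmonella typhimurium TA98 plate incorporation assay with S9 mix. The S9 is the postmitochondrial fraction of livers from Aroclor 1254-treated Sprague–Dawley rats, supplemented with cofactors for NADPH generation. Tested across 6–2000 μg/plate. The value is the maximum increase in mutation frequency relative to background across that dose range.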

Salmonella typhimurium [3] = assay: Ames activity in TA 98+S9, expressed as maximum fold increase in mutation frequency; assay type: functional, Salmonella enterica subsp. enterica serovar Typhimurium; how it was run: as §1

| IC50 [1] [nM] | SMILES | also measured |
| --- | --- | --- |
| 350 | O=C(CSc1ccncc1)Nc1ccc(C(=O)c2ccccc2)cc1 | – |
| 33 | Cn1c2ccccc2c2cc(NC(=O)CCc3ccncc3)ccc21 | – |
| 800 | CCn1c2ccccc2c2ccc(NC(=O)CCc3ccncc3)cc21 | – |
| 2200 | CCn1c2ccccc2c2cc(N(C)C(=O)CCc3ccncc3)ccc21 | – |
| 700 | CCn1c2ccccc2c2cc(C(=O)NCCc3ccncc3)ccc21 | – |
| 300 | O=C(CCc1ccncc1)Nc1ccc(C(=O)c2ccccc2)cc1 | – |
| 3 | CC(=O)n1c2ccccc2c2cc(NC(=O)CCc3ccncc3)ccc21 | – |
| 15 | CS(=O)(=O)n1c2ccccc2c2cc(NC(=O)N3CCOCC3)ccc21 | – |

The next lines start with the molecule.

| SMILES | IC50 [1] [nM] | also measured |
| --- | --- | --- |
| Cc1c(N)cc(C)c2c1c1ccccc1n2C(C)C | – | NI (Salmonella typhimurium [2]): no increase |
| CS(=O)(=O)n1c2ccccc2c2cc(N)ccc21 | – | Max fold increase (Salmonella typhimurium [3]): 35 |
| CC(C)n1c2ccc(F)cc2c2cc(NC(=O)N3CCOCC3)ccc21 | 3 | – |
| CC(C)c1c(NC(=O)N2CCOCC2)ccc2c1c1ccccc1n2C(C)C | 770 | – |
| CC(C)n1c2ccc(N)cc2c2cc(F)ccc21 | – | Mutation frequency (Salmonella typhimurium [3]): 15 |
| CN(C)S(=O)(=O)n1c2ccccc2c2cc(N)ccc21 | – | Max fold increase (Salmonella typhimurium [3]): 39 |
| CCOc1c(N)ccc2c1c1ccccc1n2C(C)C | – | NI (Salmonella typhimurium [2]): no increase |
| CC(C)n1c2ccccc2c2c(F)c(NC(=O)N3CCOCC3)c(F)cc21 | 12 | – |
| O=C(Nc1ccc2c(c1)c1ccccc1n2C1CCOC1)N1CCOCC1 (stereo not drawn) | 40 | – |
| CC(C)(C)Cn1c2ccccc2c2cc(N)ccc21 | – | Mutation frequency (Salmonella typhimurium [3]): 5 |
| Nc1ccc2c(c1)c1ccccc1n2C1CCOC1 (stereo not drawn) | – | Mutation frequency (Salmonella typhimurium [3]): 66 |
| Cc1cccc2c3cc(N)ccc3n(C(C)C)c12 | – | Mutation frequency (Salmonella typhimurium [3]): 6 |
| Cc1c(NC(=O)N2CCOCC2)cc(C)c2c1c1ccccc1n2C(C)C | 710 | – |
| CC(C)n1c2ccccc2c2c(F)c(N)c(F)cc21 | – | Mutation frequency (Salmonella typhimurium [3]): 2 |
| CC(C)(C)Cn1c2ccccc2c2cc(NC(=O)N3CCOCC3)ccc21 | 78 | – |
